The values that follow come from PMC4079331 (Journal of Medicinal Chemistry, 2014).

A short description of data set [1]: Phase I metabolism in mouse microsomes. As to conditions: 1 h incubation, 100 μM, NADPH. Type of data set: in vitro ADME. The method in brief:
(§1)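 Mouse or human microsomes (5 mg/mL protein final) in 0.1 M sodium phosphate pH 7.4 with 100 μM test compound (DMSO <1%), preincubated 5 min at 37 °C. Started with 1 mM NADPH and run 60 min at 37 °C. Stopped with MeOH and centrifuged; supernatant analysed by LCMS. Controls: zero time, no NADPH, boiled microsomes, and 7-ethoxycoumarin as CYP substrate.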

Data set [2] is described as follows: Phase I metabolism in human microsomes. The following applies: 1 h incubation, 100 μM, NADPH. Type of data set: in vitro ADME. In short, it runs like this:
as §1

A further data set deals with CLL patient cells. Briefly: In vitro activity against CLL patient cells, summary statements over cell lines. Type of data set: cell-based, human. As to conditions: for in vitro activity against CLL patient cells: result in words. In short, it runs like this:
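Primary CLL cells from consented patients, cultured in RPMI with 10% FBS and test compound at designated concentrations for 48 h (37 °C, 5% CO2). Viability is the DiOC6+/PI− fraction relative to untreated or vehicle control. EC50 and SE come from dose–response curves.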

Data set [3] in a line: Nonspecific protein binding, from recovery out of plasma and serum. As to conditions: result in words. Type of data set: in vitro ADME. The method in brief:
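Test compound at 50 μM final (1% DMSO) in pooled female BALB/c mouse plasma or serum, or in human AB serum, incubated at 37 °C with gentle agitation. Aliquots taken at 0, 0.5, 1, 2, 8, 18 and 24 h were precipitated with CH3CN and centrifuged at 3000g for 10 min; supernatants were quantified by LCMS. Run in triplicate.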

Data set [4] is described as follows: Phase II glucuronidation in mouse S9 fractions. Type of data set: in vitro ADME.
The nature of data set [5]: Phase II glucuronidation in human S9 fractions. Type of data set: in vitro ADME.
The subject of data set [6] is KB nasopharyngeal tumor cells. As to conditions: in vitro cultured cells; from the literature, reference not given; cited from earlier work.
In a further data set the test system is CLL. The following applies: read-out: EC50 against CLL; p53-independent activity; cited from earlier work.
Data set [7] in a line: Stability in mouse plasma. The following applies: female, BALB/c, mouse plasma (pooled). In kind it is in vitro ADME. In short, it runs like this:
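Test compound at 50 μM final (1% DMSO) in pooled plasma from female BALB/c mice or human AB serum. Incubated at 37 °C with gentle agitation. Samples taken at 0, 0.5, 1, 2, 8, 18 and 24 h. Proteins precipitated with CH3CN, vortexed and centrifuged (3000g, 10 min, room temperature); supernatant analysed by LCMS. Run in triplicate.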

Data set [8] deals with CLL1 (CLL patient cell line). Briefly: In vitro cytotoxicity against primary CLL patient cells CLL1. As to conditions: read-out: antitumor EC50 CLL1; Table 3; SE ±0.01 μM. Type of data set: cell-based, human.
The subject of data set [9] is CLL2 (CLL patient cell line). As to the kind of experiment: In vitro cytotoxicity against primary CLL patient cells CLL2. In kind it is cell-based, human. As to conditions: for EC50: read-out: antitumor EC50 CLL2, Table 3, SE ±0.01 μM.
Data set [10] concerns JVM-2 (ATCC leukemia cell line). Briefly: In vitro cytotoxicity against JVM-2. In kind it is cell-based. The following applies: read-out: antitumor EC50 JVM-2; Table 3; SE ±0.01 μM.
In another data set the test system is HeLa cell line. Briefly: HeLa cell viability by the MTT method. Type of data set: cell-based. As to conditions: read-out: antitumor EC50 HeLa; Table 3; SE ±0.01 μM. In general terms: Tetrazolium dyes change colour on reduction, which living cells bring about.

Take `CCOc1ccc2ccc(=O)oc2c1` [7-ethoxycoumarin, reference compound]: the “metabolism by cytochrome P450 enzymes, recovery from supernatant (LCMS)” value (shortened to “metabolism by cytochrome P450 enzymes”) in [1] and in [2] was “metabolized” each time.

Regarding `CN1C(=O)N[C@H]2[C@@H]3NC(=O)c4ccc(Br)n4[C@@H]3C[C@]21O` [1a, (−)-Agelastatin A], the 50% effective concentration (EC50) in the data set with CLL patient cells (read-out: EC50, CLL activity, range over the cell lines tested) is 0.11 to 0.31 µM; with CLL, 0.06 to 0.1 µM. Further, in data set [3], the nonspecific protein binding result is on record as “relatively low”. For the same compound, the “metabolism by cytochrome P450 enzymes” value in data set [1] and in data set [2] was “quantitative recovery” in each case. For the same compound, the formation of glucuronides entry in [4] and in data set [5] was “No formation of glucoronides was detected” throughout. In addition, the “IC50, growth of KB nasopharyngeal tumor cells” value in data set [6] is on record as 0.5–1 μg mL^–1.

Take `CN1C(=O)N[C@H]2[C@@H]3NC(=O)c4ccc(C(F)(F)F)n4[C@@H]3C[C@]21O` [1j, 13-Debromo-13-trifluoromethyl-agelastatin A]: in the data set on CLL patient cells, the “in vitro activity against CLL patient cells” value (“in vitro activity” below) is reported as “nanomolar”. Also, in [7], the recovery at 24 h, 50 μM lay in the range of 65 to 90%. Moreover, in [3], the nonspecific protein binding entry is on record as “relatively low”. In addition, the “metabolism by cytochrome P450 enzymes” value in data set [1] and in data set [2] was “quantitative recovery” in each case.

Regarding `CN1C(=O)N[C@H]2[C@@H]3NC(=O)c4cc(Cl)c(Cl)n4[C@@H]3C[C@]21O` [1e, 13-Debromo-13,14-dichloro-agelastatin A], the “in vitro activity” value with CLL patient cells is on record as “nanomolar”.

On to O-Methyl-agelastatin A [4b], for which the EC50 in [8] was determined as 867 µM; in data set [9] it was 28.8 µM; in data set [10] it was 429 µM; with HeLa cell line it was 91.4 µM.

For the compound `CN1C(=O)N[C@H]2[C@@H]3NC(=O)c4cccn4[C@@H]3C[C@]21O` [1p, 13-Debromo-agelastatin A], the “loss of activity on removal of Br from C-13” value in data set [9] (compared with 1a) came to 25 fold. For the same compound, the “metabolism by cytochrome P450 enzymes” value in data set [1] and in [2] was “near quantitative recovery” in each case.

With `CN1C(=O)N[C@H]2[C@@H]3NC(=O)c4ccc(I)n4[C@@H]3C[C@]21O` [1g, 13-Debromo-13-iodo-agelastatin A], the “in vitro activity” value in the data set on CLL patient cells is listed as “nanomolar”.

Regarding `CN1C(=O)N[C@H]2[C@@H]3NC(=O)c4ccc(C#N)n4[C@@H]3C[C@]21O` [1n, 13-Debromo-13-cyano-agelastatin A], in the data set on CLL patient cells, the “in vitro activity” value is on record as “nanomolar”.

Turning to `CN1C(=O)N[C@H]2[C@@H]3NC(=O)c4ccc(Cl)n4[C@@H]3C[C@]21O` [1d, 13-Debromo-13-chloro-agelastatin A], in the data set on CLL patient cells, the “in vitro activity” value is listed as “nanomolar”.

Consider O-(2′-Methoxyethyl)-agelastatin A [4c], for which the half-maximal effective concentration (EC50) turned out to be 9.39 µM in data set [9] and 21.1 µM in data set [10].

What is called EC50 is the concentration needed to bring the measured effect to its halfway point.
